Consider two compounds from ChEMBL document CHEMBL5154824, “Design and synthesis of multifunctional microtubule targeting agents endowed with dual pro-apoptotic and anti-autophagic efficacy” (Eur J Med Chem, 2022).

Series [1] deals with HeLa. Description: Induction of morphological changes in human HeLa cells assessed as golgi complex fragmentation at 1 uM incubated for 3 hrs by phalloidin staining based laser scanning confocal microscopic analysis. The series is classed as functional, cell-based. The gist of the method:
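HeLa cells in growth medium were treated at 1 or 10 μM, with BafA1 300 nM as reference, for 3 h. Cells were fixed in 4% PFA, stained with anti-GM130 for the Golgi and AF647-phalloidin for actin, and imaged by laser scanning confocal microscopy.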

Series [2] relates to HeLa. The experiment in a line: Inhibition of autophagosome degradationin human HeLa cells at 1 uM incubated for 3 hrs with HBSS medium by immunofluorescence based laser scanning confocal microscopic analysis. It counts as functional, cell-based. The method, boiled down: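 HeLa cells were treated in HBSS at 1 or 10 μM, with BafA1 300 nM as reference, for 3 h. After fixation in ice-cold methanol, LC3 and LAMP1 were immunostained. Laser scanning confocal microscopy assessed autophagosome number and LC3/LAMP1 colocalisation.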

Series [3] relates to HeLa. Description: Cytotoxicity against human HeLa cells overexpressing tubulin beta3 assessed as inhibition of cell growth measured after 48 hrs by MTT assay. The series is classed as functional, cell-based. The gist of the method:
(§1)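 MTT assay. Cells were exposed for 48 h to increasing concentrations of compound. Ovarian A2780 was paired with its P-gp-overexpressing A2780AD counterpart, and HeLa with HeLa β3, which overexpresses the tubulin β3 isotype. IC50 is the mean ± SD of three independent experiments.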
(In general: Formazan colour is commonly taken as a measure of viable cells.)

The test system of a further series is SCC-4. The experiment in a line: Induction of apoptosis in human SCC-4 cells assessed as increase in apoptotic cells at 0.5 uM after 48 hrs by Annexin V-FITC/PI staining based flow cytometry method. The series is classed as functional, cell-based. The method, boiled down:
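SCC4 cells were treated at 0.5 or 2 μM for 48 h, then stained with Annexin V/PI and analysed by flow cytometry. Data are mean ± SEM of three independent experiments, with an unpaired one-tailed t-test versus vehicle.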
In general terms: In flow cytometry, cells or beads pass a laser one at a time.

Series [4] can be described thus: Cytotoxicity against human FLO-1 cells assessed as inhibition of cell growth measured after 72 hrs by MTT assay. It counts as functional, cell-based. The following applies: FLO-1, 72 h. The gist of the method:
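Oesophageal adenocarcinoma lines were exposed to at least 8 increasing concentrations for 72 h. Viability was measured by MTT. IC50 is the mean ± SD of at least three independent experiments.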

In a further series the test system is TR146. The experiment in a line: Induction of apoptosis in human TR146 cells assessed as increase in apoptotic cells at 0.5 uM after 48 hrs by Annexin V-FITC/PI staining based flow cytometry method. It counts as functional, cell-based. The gist of the method: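 Ca9.22 or TR146 cells were seeded at 30×10^4 cells/mL and treated with 500 nM compound or 1% EtOH (v/v) vehicle for 48 h. Annexin V/PI staining was read by flow cytometry, gating 10,000 cells on vehicle-treated cells. Data are mean ± SEM (n = 3).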

A short description of series [5]: Ratio of IC50 for cytotoxicity against human […] assessed as inhibition of cell growth measured after 48 hrs to IC50 for cytotoxicity against human A2780 cells assessed as inhibition of cell growth measured after 48 hrs. It counts as functional. The gist of the method:
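MTT assay: cells exposed to increasing compound concentrations for 48 h. Lines were A2780 and its P-gp-overexpressing A2780AD counterpart, and HeLa and HeLa β3 (tubulin β3-overexpressing). IC50 is the mean ± SD of three independent experiments. R/S is the IC50 in the resistant line divided by that in the parental line.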

Series [6] relates to A2780. The experiment in a line: Cytotoxicity against human A2780AD cells assessed as inhibition of cell growth measured after 48 hrs by MTT assay. It counts as functional, cell-based. The following applies: A2780, 48 h. The method, boiled down: as §1
Series [7] concerns the target T1, Tubulin (Homo sapiens) (UniProt P68371+Q9H4B7+P0DPH7+P68366+Q13509+Q71U36+P04350+Q3ZCM7+P07437+P68363+Q9BQE3+Q6PEY2+Q13885+Q9BVA1+Q9BUF5). Description: Binding affinity to tubulin (unknown origin) assessed as fluorescence peak around 460 nm by UV/vis absorption spectroscopy. The series is classed as protein-complex assay.
The subject of series [8] is A2780. The experiment in a line: Cytotoxicity against human A2780 cells assessed as inhibition of cell growth measured after 48 hrs by MTT assay. It counts as functional, cell-based. The following applies: A2780, 48 h. The method, boiled down: as §1
For series [9], the target named is T1, Tubulin (Homo sapiens). The experiment in a line: Inhibition of tubulin (unknown origin) assembly measured at 5 uM by fluorescence assay. The series is classed as protein-complex assay.
Another series deals with Albumin (Bos taurus, UniProt P02769). The experiment in a line: Binding affinity to bovine serum albumin assessed as increase in fluorescence intensity. The conditions noted are these: cattle. The method, boiled down:
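Saturation assay: compound fixed at 1 μM was incubated with increasing amounts of BSA. Fluorescence was read with excitation at 350 nm and emission at 450 nm in a plate reader.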

Series [10] concerns HeLa. The experiment in a line: Induction of autophagy in human HeLa cells assessed as increase in number of autophagosomes formation at 10 uM measured after 3 hrs by immunofluorescence based laser scanning confocal microscopic analysis. The series is classed as functional, cell-based. The gist of the method: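 HeLa cells in growth medium were treated at 1 or 10 μM, with BafA1 300 nM as reference, for 3 h. Cells were fixed in ice-cold methanol, immunostained for LC3 (autophagosomes) and LAMP1, and imaged by laser scanning confocal microscopy.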

Calls of active or inactive are those of the source. The calls are words filed in the database; no cut-off is given here.

Sequence of Albumin (P02769 whole entry): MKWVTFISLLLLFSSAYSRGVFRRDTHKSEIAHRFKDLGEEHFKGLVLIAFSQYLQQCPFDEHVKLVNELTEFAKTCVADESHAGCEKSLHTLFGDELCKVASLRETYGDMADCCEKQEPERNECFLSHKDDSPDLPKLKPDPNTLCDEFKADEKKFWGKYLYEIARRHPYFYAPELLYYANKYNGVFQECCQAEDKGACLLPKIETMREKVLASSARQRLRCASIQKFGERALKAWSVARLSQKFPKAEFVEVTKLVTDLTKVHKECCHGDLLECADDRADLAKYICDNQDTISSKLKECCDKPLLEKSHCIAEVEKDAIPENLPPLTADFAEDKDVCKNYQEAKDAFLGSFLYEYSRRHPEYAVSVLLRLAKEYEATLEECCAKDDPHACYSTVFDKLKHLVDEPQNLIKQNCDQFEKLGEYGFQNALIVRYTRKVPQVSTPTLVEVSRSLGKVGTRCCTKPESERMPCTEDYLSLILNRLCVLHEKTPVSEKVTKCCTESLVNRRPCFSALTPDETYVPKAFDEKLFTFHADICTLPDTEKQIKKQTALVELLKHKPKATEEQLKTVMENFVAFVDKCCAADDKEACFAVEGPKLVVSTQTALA

In the case of `O=C(OC1=C(c2cccc3ncccc23)Oc2cc3ccccc3cc2-n2cccc21)C1CCNCC1`, the result in the series with HeLa [1] and in the series with HeLa [2] was Active.

Regarding `CN1CCN(C(=O)OC2=C(c3cccc4ncccc34)Oc3cc4ccccc4cc3-n3cccc32)CC1`, the IC50 came to 331 nM in the series with HeLa [3], 400 nM in [4], 399 nM in the series with A2780 [6] and 600 nM in the series with A2780 [8]. Also, the outcome in the series with SCC-4, in the series on TR146, on Tubulin (Homo sapiens) [7] and in the series with HeLa [10] was Active. For the same compound, in series [5], the “Ratio IC50” value amounted to 0.67. For the same compound, on Tubulin (Homo sapiens) [9], the inhibition came to 100%. In addition, the outcome on Albumin was Active.

The IC50 is the concentration that gives 50% inhibition. One may read the inhibition as how much of the control response was suppressed. A high value points to a response far below the control.
